DNA FID counter-1: compounds displacing fluorescent DNA intercalator, primary screen, artefact control for HCV NS3 helicase inhibitor project, biochemical, FID fluorescence. DNA fluorescent intercalator displacement. inhibition, % at 7.9 µM. 290,000 tested, 0.17% active. AID 1845, 2009; in the data active means inhibition above about 37%;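 further: higher means more ethidium bromide displaced from hairpin DNA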
IMP-1 inh-1: IMP-1 metallo-beta-lactamase inhibitors, primary screen, biochemical, epi-absorbance readout, Pseudomonas aeruginosa enzyme | AID 1556, 2009 | inhibition, % at 5.6 µM | 290,000 tested, 0.45% active | metallo-beta-lactamase IMP-1 (Pseudomonas aeruginosa) | purified IMP-1, nitrocefin hydrolysis, epi-absorbance fluorescence;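 active means inhibition above the mean plus 3 SD of all compounds in the same screening run, cut at about 4.5% in these data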
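System: Purified recombinant IMP-1 metallo-beta-lactamase enzyme | Measured by: Fluorescence quenching readout, ex 480/em 530 nm | Replication: Singlicate | Incubation: 15 min preincubation plus 25 min reaction at 25 °C | Evaluation: Percent inhibition from optical density relative to buffer-blank wells | Benchmarks: DMSO with and without IMP-1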
VIM-2 inhibitor: VIM-2 metallo-beta-lactamase inhibitors, primary screen, biochemical, epi-absorbance readout, Pseudomonas aeruginosa enzyme; purified VIM-2, nitrocefin hydrolysis, epi-absorbance fluorescence; inhibition, % at 5.6 µM; 290,000 tested, 0.89% active;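 active means inhibition above the mean of all tested compounds plus 3 SD, cutoff set per screening run, cut at about 7.5% in these data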;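 further: red hydrolysis product quenches plate fluorescence so inhibitors raise well fluorescence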
HCV NS3 hel inh: inhibitors of HCV NS3 helicase, primary screen, biochemical, Cy5 molecular beacon fluorescence | Hepatitis C virus NS3 helicase | NS3 helicase DNA unwinding | inhibition, % at 10.9 µM | 290,000 tested, 0.56% active | AID 1800, 2009;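 active means inhibition above the mean of all tested compounds plus 3 SD, set per campaign, cut at about 35% in these data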
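Measured by: Cy5 fluorescence, 0 and 60 min reads / Assay system: NS3 helicase fragment of HCV / Control set: low DMSO, high thioflavine S at 110 µM / Times: 1 h reaction at 25 °C, ATP-initiated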
IMP-1 inh-2: IMP-1 metallo-beta-lactamase inhibitors, confirmation, selectivity assay for selective VIM-2 inhibitor project, biochemical, epi-absorbance readout, triplicate; shares compounds with VIM-2 inhibitor; purified IMP-1, nitrocefin hydrolysis, epi-absorbance fluorescence; inhibition, % at 5.6 µM; 1,300 tested, under 10 active; AID 1856, 2009
VIM-2 FRET ctr: VIM-2 inhibitors in FRET format, confirmation, artefact control for selective VIM-2 inhibitor project, biochemical, epi-absorbance artifact exclusion; shares compounds with VIM-2 inhibitor; purified VIM-2, CCF2 FRET substrate hydrolysis; inhibition, % at 5.6 µM; 1,300 tested, 23% active;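 active means inhibition above the mean of all tested compounds plus 3 SD, cut at about 19% in these data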
TEM-1 counter-1: TEM-1 serine beta-lactamase inhibitors, counter-screen for VIM-2 inhibitor project, biochemical, epi-absorbance, HTS; shares compounds with VIM-2 inhibitor; Purified TEM-1, nitrocefin hydrolysis, epi-absorbance fluorescence; inhibition, % at 5.6 µM; 1,300 tested, 3% active;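 active means inhibition above that campaign's mean inhibition plus 3 SD, cut at about 0.46% in these data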
Target sequence (P62593 whole entry, looked up): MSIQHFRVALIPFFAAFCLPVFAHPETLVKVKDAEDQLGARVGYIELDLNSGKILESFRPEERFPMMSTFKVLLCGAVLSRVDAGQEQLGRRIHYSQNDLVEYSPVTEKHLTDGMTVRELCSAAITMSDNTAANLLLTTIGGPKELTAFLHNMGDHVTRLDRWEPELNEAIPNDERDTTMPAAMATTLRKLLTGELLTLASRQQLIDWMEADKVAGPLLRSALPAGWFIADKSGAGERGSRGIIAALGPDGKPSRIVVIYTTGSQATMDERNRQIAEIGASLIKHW
VIM-2 confirm 2: VIM-2 metallo-beta-lactamase inhibitors, confirmation, biochemical, epi-absorbance, hits shared with IMP-1 screen; AID 2187, 2009; inhibition, % at 5.6 µM; purified VIM-2, nitrocefin hydrolysis; shares compounds with VIM-2 inhibitor; 1,300 tested, 96% active;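 active means inhibition of the VIM-2 beta-lactamase enzyme above about 11% from the earlier first-round screen, limit read from the data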
VIM-2 confirm: P. aeruginosa VIM-2 enzyme inhibition – biochemical, epi-absorbance, HTS, confirmation. shares compounds with IMP-1 inh-1. purified VIM-2 enzyme, nitrocefin absorbance. inhibition, % at 5.6 µM. 200 tested, 73% active; in the data active means inhibition above about 8%
TEM-1 counter-2: Serine beta-lactamase TEM-1 inhibition, biochemical epi-absorbance counter-screen for IMP-1/VIM-2 inhibitor program; TEM-1 beta-lactamase, nitrocefin absorbance inhibition; shares compounds with IMP-1 inh-1; inhibition, % at 5.6 µM; 200 tested, 50% active; in the data active means inhibition above about 0.66%
IMP-1 inh conf: IMP-1 metallo-beta-lactamase inhibitors, confirmation, biochemical, epi-absorbance, hits shared with VIM-2 screen; shares compounds with IMP-1 inh-1; purified IMP-1 enzyme, absorbance substrate hydrolysis; inhibition, % at 5.6 µM; 200 tested, 60% active; in the data active means inhibition above about 4.9%
NS3 hel confirm: HCV NS3 helicase inhibitors, retest, confirmation, biochemical, Cy5 molecular beacon fluorescence, triplicate; shares compounds with HCV NS3 hel inh; NS3 helicase DNA unwinding; inhibition, % at 10.9 µM; 1,600 tested, 31% active; AID 1943, 2009;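 active means inhibition above the mean of all tested compounds plus 3 SD, cutoff set per campaign, cut at about 36% in these data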
DNA FID counter-2: compounds displacing fluorescent DNA intercalator, artefact control for HCV NS3 helicase inhibitor project, biochemical, FID fluorescence, triplicate. shares compounds with HCV NS3 hel inh. DNA fluorescent intercalator displacement. inhibition, % at 7.9 µM. 1,600 tested, 4% active; in the data active means inhibition above about 37%;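 further: higher means more displacement of ethidium bromide from the DNA hairpin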
DNA FID DR: compounds displacing fluorescent intercalator from DNA, dose response, counter-screen for HCV NS3 helicase inhibitor project, biochemical, fluorescence. shares compounds with HCV NS3 hel inh. fluorescent intercalator displacement from DNA. IC50, µM. 120 tested, under 10 active. AID 2172, 2009
Hits are given with their value; - = inactive; . = no result given. Sampled rows, rich in hits. Any-hit rate of the full collection: about 1.9%. Unless noted, how the calls were made is not given here.

SMILES | DNA FID counter-1 | IMP-1 inh-1 | VIM-2 inhibitor | HCV NS3 hel inh | NS3 hel confirm | DNA FID counter-2 | others
CN1CCN(C(=O)Cc2nc3ccccc3[nH]2)CC1 | - | - | - | - | . | .
CCN1CCN(C(=O)COc2ccc(S(=O)(=O)N3CCOCC3)cc2C)CC1 | - | - | - | - | . | .
CC1CCC(NC(=O)CNC(=S)N2CC3CC(C2)c2cccc(=O)n2C3)CC1 (stereo unspecified) | - | - | - | - | . | .
O=C1CN(O)C(c2ccccc2)=c2cc(Cl)ccc2=N1 | - | - | - | - | . | .
COc1ccc(N2CCN(Cc3nc4ccccc4[nH]3)CC2)cc1 | - | - | - | 38 | - | -
O=C(c1ccccc1)c1cn(CC(=O)N2CCOCC2)c2ccccc12 | - | - | - | 57 | - | -
CN1CCC(N(C)c2nc(-c3ccccc3)nc3ccccc23)CC1 | 63 | - | 21 | - | . | . | IMP-1 inh-2=-;VIM-2 FRET ctr=-;TEM-1 counter-1=-;VIM-2 confirm 2=33
CC(C)COc1ccc(Cc2c(O)[nH]c(=S)[nH]c2=O)cc1 | - | - | - | - | . | .
Cc1ccccc1-n1c(O)c(C=Nc2ccc3c(c2)OCO3)c(=O)[nH]c1=O | - | - | - | 37 | - | -
Cc1cccc(N2C(=O)NC(=O)/C(=C/c3ccc(-c4ccc(C(=O)O)c(Cl)c4)o3)C2=O)c1 | - | - | - | 37 | - | -
CC(Cc1cccs1)NCc1ccccc1 (stereo unspecified) | - | - | - | - | . | .
CCOC(=O)C1CCCN(c2ccc([N+](=O)[O-])c3nonc23)C1 (stereo unspecified) | - | 27 | 26 | - | . | . | VIM-2 confirm=28;TEM-1 counter-2=34;IMP-1 inh conf=23
CCOc1ccccc1-n1c(O)c(C=Nc2ccc(N(CC)CC)cc2)c(=O)[nH]c1=O | - | - | - | 54 | - | -
O=C(c1ccccc1)c1cn(CC(=O)N2CCCC2)c2ccccc12 | - | - | - | - | . | .
CC[n+]1c(/C=C/C=C/c2ccc(N(C)C)cc2)sc2ccccc21 | - | - | - | 48 | 107 | -
COc1ccc(N2C(=O)NC(=O)/C(=C/c3ccc([N+](=O)[O-])s3)C2=O)cc1 | - | - | - | 39 | 50 | - | DNA FID DR=-

Compound activity (PubChem BioAssay)
